Assay [1] deals with T1, human MOR (Homo sapiens, UniProt P35372). To be noted: from [35S]GTPγS stimulation and inhibition data; cited from earlier work.
The target of assay [2] is T2, human KOR (Homo sapiens, UniProt P41145). Conditions: cited from earlier work.
Assay [3] deals with T2, human KOR. To be noted: from [35S]GTPγS stimulation and inhibition data; cited from earlier work.
In a further assay the test system is rats. Conditions: ref 10b; cited from earlier work.
In assay [4] the test system is morphine dependent monkeys. To be noted: more potent (in contrast to cyclorphan); cited from earlier work.
In another assay the test system is Male Sprague Dawley rats. The assay can be described thus: Intracranial self-stimulation. It counts as in vivo, rat. Conditions: i.p., measured for 1 hr; for Effect on ICSS thresholds: butorphan 0.25-4.0 mg/kg, 8 1.0-30.0 mg/kg. The essentials: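 Rats carried monopolar electrodes in the medial forebrain bundle (lateral hypothalamus). They were trained on FR1 at 141 Hz (500 ms trains) by the rate-frequency method until thresholds were stable (±10%, 4 days); N=6 per cohort. Baseline was the mean of the last two of three 15-min functions. Ascending i.p. doses were given in 20% DMSO/water or 0.9% saline, then four 15-min trials. Output was percent of baseline, by two-way repeated-measures ANOVA with Tukey.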

For assay [5], the target named is T1, human MOR. The assay is described as follows: Stimulation/inhibition of [35S]GTPγS binding mediated by the MOR. It counts as biochemical. To be noted: from [35S]GTPγS stimulation and inhibition data. In a few lines:
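Membranes from CHO cells stably expressing human MOR (7.5 μg protein/tube) were incubated 60 min at 30 °C with 12 test compound concentrations in 50 mM Tris–HCl, 3 mM MgCl2, 100 mM NaCl, 0.2 mM EGTA, pH 7.4, plus 3 μM GDP and 80 pmol [35S]GTPγS. Antagonist mode used 200 nM DAMGO. Nonspecific binding was defined with 10 μM GTPγS. Filter-bound counts were given as % stimulation over basal; at least three experiments in triplicate.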

In assay [6] the target is T2, human KOR. The assay is described as follows: Stimulation/inhibition of [35S]GTPγS binding mediated by the KOR. It is filed as biochemical. Conditions: from [35S]GTPγS stimulation and inhibition data. The essentials:
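CHO membranes stably expressing human KOR (15 μg protein/tube) were incubated 60 min at 30 °C with 12 concentrations of test compound in 50 mM Tris–HCl, 3 mM MgCl2, 100 mM NaCl, 0.2 mM EGTA, pH 7.4, with 3 μM GDP and […] [35S]GTPγS. Antagonism was tested against 30 nM U50,488. Nonspecific binding used 10 μM GTPγS. After filtration and counting, results were expressed as % stimulation over basal; ≥3 experiments, triplicate.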

The subject of the next assay is rhesus monkeys. To be noted: cited from earlier work.
A further assay relates to mice. Conditions: cited from earlier work.

The structures appear in SMILES notation. Where two headings read alike, the source gives them in different places.

In general, Ki refers to the equilibrium dissociation constant of an inhibitor or competing ligand from its target.

T2 sequence (P41145 whole entry): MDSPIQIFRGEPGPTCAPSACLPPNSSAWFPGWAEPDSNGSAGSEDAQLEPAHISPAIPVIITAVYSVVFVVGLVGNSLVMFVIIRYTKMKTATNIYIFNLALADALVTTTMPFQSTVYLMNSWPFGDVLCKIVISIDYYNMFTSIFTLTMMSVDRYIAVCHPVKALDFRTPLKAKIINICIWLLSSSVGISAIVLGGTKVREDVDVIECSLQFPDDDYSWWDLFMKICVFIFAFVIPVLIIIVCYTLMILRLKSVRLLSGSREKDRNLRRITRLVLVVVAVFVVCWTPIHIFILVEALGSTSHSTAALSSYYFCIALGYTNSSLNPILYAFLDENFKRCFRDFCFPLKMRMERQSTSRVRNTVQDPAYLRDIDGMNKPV
T1 sequence (P35372 whole entry): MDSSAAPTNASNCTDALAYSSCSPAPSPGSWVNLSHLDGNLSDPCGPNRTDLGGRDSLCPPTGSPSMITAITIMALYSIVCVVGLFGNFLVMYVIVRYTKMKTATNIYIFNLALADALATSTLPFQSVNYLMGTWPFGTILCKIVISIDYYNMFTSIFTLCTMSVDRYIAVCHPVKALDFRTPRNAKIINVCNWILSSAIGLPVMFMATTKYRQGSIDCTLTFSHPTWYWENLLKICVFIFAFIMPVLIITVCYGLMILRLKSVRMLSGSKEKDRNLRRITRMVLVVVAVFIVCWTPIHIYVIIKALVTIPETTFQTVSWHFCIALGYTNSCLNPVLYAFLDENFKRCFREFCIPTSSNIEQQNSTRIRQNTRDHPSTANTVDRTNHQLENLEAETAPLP

For `COc1ccc2c(c1)[C@]13CCN(CC4CC4)[C@H](C2)[C@@H]1Cc1sc(N)nc1C3` [Compound 7], the “Pharmacological properties at the MOR (agonist/antagonist)” value at human MOR [1] is “agonist and antagonist properties”. In addition, the “Selectivity δ/κ” value at human KOR [2] (ratio of Ki values) is listed as 7. Further, at human KOR [3], the “Pharmacological properties at the KOR (agonist/antagonist)” value was “full agonists”.
As for `Oc1ccc2c(c1)[C@@]13CCCC[C@H]1[C@@H](C2)N(CC1CCC1)CC3` [Butorphan], the “Antinociception in the warm-water tail flick test” value with rats is reported as “full antinociception”. Besides, the “Potency in suppressing abstinence” value in [4] was 40 times. Moreover, the “Effect on maximum rates of responding” value in the assay on Male Sprague Dawley rats (4.0 mg/kg) is “significantly decreased rates of responding”. In the assay on Male Sprague Dawley rats, the “Effect on ICSS thresholds” value is listed as “no significant effect”.
For `COc1ccc2c(c1)[C@]13CCN(CC4CC4)[C@H](C2)[C@@H]1Cc1sc(NC(C)=O)nc1C3` [Compound 10, 6,7-(2-N-Acetyl)aminothiazolo-N-cyclopropylmethyl-3-methoxymorphinan], at human MOR [5], the “Pharmacological properties at the MOR (agonist/antagonist)” value is “agonist and antagonist properties”. In addition, the “Pharmacological properties at the KOR (agonist/antagonist)” value at human KOR [6] is given as “full agonists”.
As to `Oc1ccc2c(c1)[C@@]13CCCC[C@H]1[C@@H](C2)N(CC1CC1)CC3` [Cyclorphan], in the assay on rats, the “Antinociception in the warm-water tail flick test” value is “partial effect”. Also, in the assay on rhesus monkeys, the “Effect on cocaine self-administration” value is given as “reduced cocaine self-administration”.
Take `CCNc1nc2cc3c(cc2s1)C[C@@H]1[C@@H]2CCCC[C@]32CCN1CC1CC1` [Compound 1c]: the “Effect on morphine sensitization” value with mice was “inhibited morphine sensitization”.
For the compound `CNc1nc2c(s1)C[C@H]1[C@H]3Cc4ccc(OC)cc4[C@@]1(CCN3CC1CC1)C2` [Compound 11, 6,7-(2-N-Methyl)aminothiazolo-N-cyclopropylmethyl-3-methoxymorphinan], on human MOR [5], the “Pharmacological properties at the MOR (agonist/antagonist)” value is “agonist and antagonist properties”. For the same compound, the “Pharmacological properties at the KOR (agonist/antagonist)” value on human KOR [6] was “full agonists”.
Regarding `Nc1nc2c(s1)C[C@H]1[C@H]3Cc4ccc(O)cc4[C@@]1(CCN3CC1CC1)C2` [Compound 8], on human KOR [2] (read-out: Ki [3H]U69,593 (κ), CHO membranes, human KOR, ± SEM), the inhibition constant (Ki) is 0.072 ± 0.0039 nM. Further, the “Pharmacological properties at the KOR (agonist/antagonist)” value on human KOR [3] was “both agonist and antagonist properties”. Further, in the assay with Male Sprague Dawley rats, the “Effect on ICSS thresholds” value is “no significant effect”.

The values are drawn from paper PMC3880591 (Journal of medicinal chemistry, 2013).
